What was measured:
CTSB = CTSB (Mus musculus, UniProt P10605); experiment: Cathepsin activity in lysates of treated 4T1 cells, substrate Z-Arg-Arg-AMC; format: cell-based, murine; details: 1 μM, 4 h, then 1 h, relative to vehicle control
Summary of the method: (§1)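 4T1 cells were given vehicle, 1 μM test compound, or 1 μM E64d (permeable positive control) for 4 h. Medium was then replaced, and cells received green light (520–525 nm) for 10 min or were kept dark, then incubated 1 h. Substrate 100 μM final; AMC fluorescence (ex 360/em 430 nm) read every 30 s for 5 min at 37 °C; % activity vs vehicle.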

cysteine cathepsins = experiment: Cathepsin activity in lysates of treated 4T1 cells, substrate Z-Phe-Arg-AMC; format: cell-based, murine; details: 1 μM, 4 h, then 1 h, relative to vehicle control
Summary of the method: as §1

[1] = Preliminary phototoxicity screen with green light; format: cell-based; details: green light (520–525 nm); data not shown

Chain of CTSB (P10605 80-339): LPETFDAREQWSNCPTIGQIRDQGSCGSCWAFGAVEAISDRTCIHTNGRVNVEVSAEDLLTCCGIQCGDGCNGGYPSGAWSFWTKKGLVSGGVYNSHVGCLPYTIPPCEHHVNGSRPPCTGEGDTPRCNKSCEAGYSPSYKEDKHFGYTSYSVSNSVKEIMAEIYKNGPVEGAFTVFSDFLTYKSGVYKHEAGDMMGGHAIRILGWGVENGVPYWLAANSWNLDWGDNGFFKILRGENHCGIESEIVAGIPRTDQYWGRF

Compound: CCOC(=O)[C@H]1O[C@@H]1C(=O)N[C@@H](CC(C)C)C(=O)NCCC(C)C [Compound E64d]
- Percent activity of cysteine cathepsins, substrate Z-Arg-Arg-AMC, Dark (CTSB; dark): <5%
- Percent activity of cysteine cathepsins, substrate Z-Arg-Arg-AMC, Light (CTSB; green light 10 min): <5%
- Percent activity of cysteine cathepsins, substrate Z-Phe-Arg-AMC, Dark (cysteine cathepsins; dark): 18 ± 4%
- Percent activity of cysteine cathepsins, substrate Z-Phe-Arg-AMC, Light (cysteine cathepsins; green light 10 min): 21 ± 4%

Compound: [Ru(dppn)(dqpy)-(py)](PF6)2
- phototoxicity in preliminary screen [1]: showed phototoxicity

Reference: article PMC11066580 (Inorganic chemistry, 2024)
